Tests used:
[1] = test system: Rattus norvegicus; assay: Hypocholesterolemic activity in rat assessed as serum glycerol level at 10 mg/kg/day administered for 14 days (reference value: 100 +/- 39%); type: functional
[2] = test system: Rattus norvegicus; assay: Effect on heart weight in rat at 10 mg/kg/day administered for 16 days measured 24 hrs after last drug dosage relative to total body weight (reference value: 0.37 to 0.43%); type: ADME, organism-based; details: in vivo
[3] = test system: Rattus norvegicus; assay: Effect on spleen weight in rat at 1 mg/kg/day administered for 16 days measured 24 hrs after last drug dosage relative to total body weight (reference value: 0.55 +/- 0.12%); type: ADME, organism-based; details: in vivo
[4] = test system: Rattus norvegicus; assay: Effect on brain weight in rat at 1 mg/kg/day administered for 16 days measured 24 hrs after last drug dosage relative to total body weight (reference value: 0.67 +/- 0.05%); type: ADME, organism-based; details: in vivo
[5] = test system: Rattus norvegicus; assay: Effect on brain weight in rat at 10 mg/kg/day administered for 16 days measured 24 hrs after last drug dosage relative to total body weight (reference value: 0.67 +/- 0.05%); type: ADME, organism-based; details: in vivo
[6] = test system: Rattus norvegicus; assay: Effect on vas deferens and epididymis weight in rat at 1 mg/kg/day administered for 16 days measured 24 hrs after last drug dosage relative to total body weight (reference value: 0.22 +/- 0.04%); type: ADME, organism-based; details: in vivo
[7] = test system: Rattus norvegicus; assay: Effect on testes weight in rat at 1 mg/kg/day administered for 16 days measured 24 hrs after last drug dosage relative to total body weight (reference value: 1.08 +/- 0.08%); type: ADME, organism-based, Testis; details: in vivo
[8] = test system: Rattus norvegicus; assay: Effect on vesicular gland weight in rat at 50 mg/kg/day administered for 16 days measured 24 hrs after last drug dosage relative to total body weight (reference value: 0.10 +/- 0.04%); type: ADME, organism-based; details: in vivo
[9] = test system: Rattus norvegicus; assay: Effect on adrenal gland weight in rat at 10 mg/kg/day administered for 16 days measured 24 hrs after last drug dosage relative to total body weight (reference value: 0.015 +/- 0.003%); type: ADME, organism-based; details: in vivo
[10] = test system: Rattus norvegicus; assay: Hypocholesterolemic activity in rat assessed as [14C]palmitic acid level in brain at 10 mg/kg/day administered for 1 week measured after 22 hrs on day 7 by scintillation counting analysis (reference value: 0.07 +/- 0.04%); type: functional
Outline: (§1)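 Male Sprague-Dawley rats on lab chow dosed orally once daily for 1 week at 10 mg/kg/day, suspended in 1% CMC, or given vehicle alone. On day 7, 5 μCi [1-14C]palmitic acid given orally. Killed after 22 hr; organs made into 10% water homogenates. Aliquots of 0.1 cc of homogenate, urine, blood or feces were digested and scintillation counted. Output is % of dose per tissue, N = 6.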

[11] = test system: Rattus norvegicus; assay: Hypocholesterolemic activity in rat assessed as [14C]palmitic acid level in spleen at 10 mg/kg/day administered for 1 week measured after 22 hrs on day 7 by scintillation counting analysis (reference value: 0.46 +/- 0.24%); type: functional; outline: as §1
[12] = test system: Rattus norvegicus; assay: Hypocholesterolemic activity in rat assessed as [14C]palmitic acid level in testes at 10 mg/kg/day administered for 1 week measured after 22 hrs on day 7 by scintillation counting analysis (reference value: 0.22 +/- 0.10%); type: functional, Testis; outline: as §1
[13] = test system: Rattus norvegicus; assay: Hypocholesterolemic activity in rat assessed as [14C]palmitic acid level in vas deferens at 10 mg/kg/day administered for 1 week measured after 22 hrs on day 7 by scintillation counting analysis (reference value: 0.23 +/- 0.05%); type: functional; outline: as §1
[14] = test system: Rattus norvegicus; assay: Hypocholesterolemic activity in rat assessed as [14C]palmitic acid level in chyme at 10 mg/kg/day administered for 1 week measured after 22 hrs on day 7 by scintillation counting analysis (reference value: 0.41+/- 0.17%); type: functional; outline: as §1
[15] = test system: Rattus norvegicus; assay: Hypocholesterolemic activity in rat assessed as [14C]palmitic acid level in feces at 10 mg/kg/day administered for 1 week measured after 22 hrs on day 7 by scintillation counting analysis (reference value: 75.52 +/- 6.21%); type: functional; outline: as §1
[16] = test system: Rattus norvegicus; assay: Hypocholesterolemic activity in rat assessed as [14C]cholesterol level in liver at 10 mg/kg/day administered for 1 week measured after 22 hrs on day 7 by scintillation counting analysis (reference value: 19.80 +/- 2.93%); type: functional
Outline: (§2)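 Male rats were dosed orally for 1 week (10 mg/kg/day) or with 1% CMC. On day 7 they received 5 μCi [4-14C]cholesterol orally and were killed after 22 hr. Organs were homogenized (10% in water); 0.1-cc aliquots of homogenate, urine, blood or feces were digested with Protosol. Samples were counted in toluene/Triton X-100 (2:1) scintillant with 0.4% PPO and 0.01% POPOP. Results are % of dose per tissue, N = 6.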

[17] = test system: Rattus norvegicus; assay: Hypocholesterolemic activity in rat assessed as [14C]cholesterol level in heart at 10 mg/kg/day administered for 1 week measured after 22 hrs on day 7 by scintillation counting analysis (reference value: 0.39 +/- 0.13%); type: functional; outline: as §2
[18] = test system: Rattus norvegicus; assay: Hypocholesterolemic activity in rat assessed as [14C]cholesterol level in lung at 10 mg/kg/day administered for 1 week measured after 22 hrs on day 7 by scintillation counting analysis (reference value: 1.99 +/- 1.18%); type: functional; outline: as §2
[19] = test system: Rattus norvegicus; assay: Hypocholesterolemic activity in rat assessed as [14C]cholesterol level in feces at 10 mg/kg/day administered for 1 week measured after 22 hrs on day 7 by scintillation counting analysis (reference value: 15.50 +/- 5.24%); type: functional; outline: as §2
[20] = test system: Rattus norvegicus; assay: Effect on body weight in rat at 1 mg/kg/day administered for 16 days measured on day 7 (reference value: 173 +/- 12 gms); type: ADME, organism-based; details: in vivo, 384 h
Outline: (§3)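 Male Sprague-Dawley rats with chow and water ad libitum. Compound suspended in 1% CMC-water and given orally by intubation needle at 11:00 a.m., 1, 5, 10 or 50 mg/kg/day, for 16 days. Body weight (g) recorded on days 0, 7 and 16. N = 8.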

[21] = test system: Rattus norvegicus; assay: Effect on body weight in rat at 50 mg/kg/day administered for 16 days measured on day 16 (reference value: 233 +/- 16 gms); type: ADME, organism-based; details: in vivo, 384 h; outline: as §3
[22] = test system: Rattus norvegicus; assay: Hypocholesterolemic activity in Sprague-Dawley rat assessed as serum cholesterol level at 1 mg/kg/day, po administered via intubation measured on day 4 by Liebermann-Burchard reaction (reference value: 100 +/- 7%); type: functional
[23] = test system: Rattus norvegicus; assay: Effect on DNA content in rat liver at 10 mg/kg/day administered for 16 days (reference value: 100 +/- 25%); type: ADME, organism-based; details: in vivo, 384 h
[24] = test system: Rattus norvegicus; assay: Effect on protein content in rat liver at 10 mg/kg/day administered for 16 days (reference value: 100 +/- 6%); type: ADME, organism-based; details: in vivo, 384 h
[25] = test system: Rattus norvegicus; assay: Hypocholesterolemic activity in [14C]palmitic acid-treated rat assessed as decrease in 14C fatty acid incorporation into cholesterol ester fraction in liver at 10 mg/kg/day administered for 1 week by scintillation counting analysis; type: functional; parameters: scale not given: the % may be the effect or the level left
[26] = test system: Rattus norvegicus; assay: Hypocholesterolemic activity in [14C]palmitic acid-treated rat assessed as increase in free fatty acid accumulation in liver at 10 mg/kg/day administered for 1 week by scintillation counting analysis; type: functional

Cc1ccc(OCC(=O)COc2ccc(C)cc2)cc1
Activity [1]: 24% | Activity [2]: 0.38% | Activity [3]: 0.43% | Activity [4]: 0.74% | Activity [5]: 0.71% | Activity [6]: 0.23% | Activity [7]: 1.12% | Activity [8]: 0.15% | Activity [9]: 0.016% | Activity [10]: 0.08% | Activity [11]: 0.37% | Activity [12]: 0.25% | Activity [13]: 0.5% | Activity [14]: 2% | Activity [15]: 63.52% | Activity [16]: 22.19% | Activity [17]: 0.58% | Activity [18]: 2.45% | Activity [19]: 22.1% | Activity [20]: 166 g | Activity [21]: 232 g | Activity [22]: 75% | Activity [23]: 81% | Activity [24]: 102% | Activity [25]: 46% | Activity [26]: 10%

Source: ChEMBL document CHEMBL3272327, “Hypocholesterolemic activity of 1,3-bis(substituted phenoxy)-2-propanones” (J Med Chem, 1976)
